Reference: ChEMBL document CHEMBL3763137, “Design and synthesis of novel 4'-demethyl-4-deoxypodophyllotoxin derivatives as potential anticancer agents” (Bioorg Med Chem Lett, 2016)
Active and inactive are the calls of the source. No cut-off for these calls is given here.

Key:
[1] = Antiproliferative activity against human HCT116 cells after 48 hrs by MTT assay; format: functional, cell-based; conditions: HCT-116, 48 h
Procedure, shortened: (§1)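 Human cancer cells (HCT-116, HepG2 or MGC-803) incubated with compound for 48 h. Viability read by MTT assay. IC50 taken from dose-response curves. Mean ± SD of three separate assays.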

[2] = system: HepG2; test: Antiproliferative activity against human HepG2 cells after 48 hrs by MTT assay; format: functional, cell-based; conditions: HepG2, 48 h; procedure, shortened: as §1
[3] = Antiproliferative activity against human MGC803 cells after 48 hrs by MTT assay; format: functional, cell-based; conditions: MGC-803, 48 h; procedure, shortened: as §1
[4] = Cell cycle arrest in human MGC803 cells assessed as accumulation at G0/G1 phase at 10 uM after 24 hrs by propidium iodide staining based flow cytometric analysis (reference value: 77.59 %); format: functional; conditions: MGC-803
Procedure, shortened: (§2)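 MGC-803 cells were exposed for 24 h to 0 (untreated), 10, 20 or 40 µM. The percentage of cells in each cell-cycle phase was measured by flow cytometry. Values are mean ± SD of three independent experiments, with P compared to control.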

[5] = Cell cycle arrest in human MGC803 cells assessed as accumulation at S phase at 10 uM after 24 hrs by propidium iodide staining based flow cytometric analysis (reference value: 20.52 %); format: functional; conditions: MGC-803; procedure, shortened: as §2
[6] = Cell cycle arrest in human MGC803 cells assessed as accumulation at G2/M phase at 10 uM after 24 hrs by propidium iodide staining based flow cytometric analysis (reference value: 1.89 %); format: functional; conditions: MGC-803; procedure, shortened: as §2
[7] = Cell cycle arrest in human MGC803 cells assessed as accumulation at G0/G1 phase at 20 uM after 24 hrs by propidium iodide staining based flow cytometric analysis (reference value: 77.59 %); format: functional; conditions: MGC-803; procedure, shortened: as §2
[8] = Cell cycle arrest in human MGC803 cells assessed as accumulation at S phase at 20 uM after 24 hrs by propidium iodide staining based flow cytometric analysis (reference value: 20.52 %); format: functional; conditions: MGC-803; procedure, shortened: as §2
[9] = Cell cycle arrest in human MGC803 cells assessed as accumulation at G2/M phase at 20 uM after 24 hrs by propidium iodide staining based flow cytometric analysis (reference value: 1.89 %); format: functional; conditions: MGC-803; procedure, shortened: as §2
[10] = Cell cycle arrest in human MGC803 cells assessed as accumulation at G0/G1 phase at 40 uM after 24 hrs by propidium iodide staining based flow cytometric analysis (reference value: 77.59 %); format: functional; conditions: MGC-803; procedure, shortened: as §2
[11] = Cell cycle arrest in human MGC803 cells assessed as accumulation at S phase at 40 uM after 24 hrs by propidium iodide staining based flow cytometric analysis (reference value: 20.52 %); format: functional; conditions: MGC-803; procedure, shortened: as §2
[12] = Cell cycle arrest in human MGC803 cells assessed as accumulation at G2/M phase at 40 uM after 24 hrs by propidium iodide staining based flow cytometric analysis (reference value: 1.89 %); format: functional; conditions: MGC-803; procedure, shortened: as §2
[13] = Cell cycle arrest in human MGC803 cells assessed as accumulation at G2/M phase after 24 hrs by propidium iodide staining based flow cytometric analysis; format: functional; conditions: MGC-803; procedure, shortened: as §2
[14] = Downregulation of cyclin A expression in human MGC803 cells after 24 hrs by Western blot analysis; format: functional, cell-based; conditions: MGC-803
Procedure, shortened: (§3)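 MGC-803 cells were incubated for 24 h at 0, 10, 20 or 40 µM. Levels of cyclin A, cyclin B, CDK1, cdc25c and p21 were detected by Western blot with specific antibodies, with P compared to 0 µM.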

[15] = Downregulation of cyclin B expression in human MGC803 cells after 24 hrs by Western blot analysis; format: functional, cell-based; conditions: MGC-803; procedure, shortened: as §3
[16] = Downregulation of CDK1 expression in human MGC803 cells after 24 hrs by Western blot analysis; format: functional, cell-based; conditions: MGC-803; procedure, shortened: as §3
[17] = Downregulation of CDK2 expression in human MGC803 cells at 10 to 40 uM after 24 hrs by Western blot analysis; format: functional, cell-based; conditions: MGC-803
[18] = Downregulation of cdc25c expression in human MGC803 cells at 10 to 40 uM after 24 hrs by Western blot analysis; format: functional, cell-based; conditions: MGC-803; procedure, shortened: as §3
[19] = Upregulation of p21 expression in human MGC803 cells at 10 to 40 uM after 24 hrs by Western blot analysis; format: functional, cell-based; conditions: MGC-803; procedure, shortened: as §3
[20] = system: Mus musculus; test: Toxicity in ICR mouse xenografted with human HepG2 cells assessed as body weight at 1 mg/kg, iv administered every 2 days measured on day 1 (reference value: 21 +/- 0.89 g); format: organism-based; conditions: in vivo, 48 h
[21] = system: Mus musculus; test: Toxicity in ICR mouse xenografted with human HepG2 cells assessed as body weight at 2 mg/kg, iv administered every 2 days measured on day 1 (reference value: 21 +/- 0.89 g); format: organism-based; conditions: in vivo, 48 h
[22] = system: Mus musculus; test: Toxicity in ICR mouse xenografted with human HepG2 cells assessed as body weight at 4 mg/kg, iv administered every 2 days measured on day 1 (reference value: 21 +/- 0.89 g); format: organism-based; conditions: in vivo, 48 h
[23] = system: Mus musculus; test: Toxicity in ICR mouse xenografted with HepG2 cells assessed as body weight at 1 mg/kg, iv administered every 2 days measured on day 14 (reference value: 30.10 +/- 2.39 g); format: organism-based; conditions: in vivo, 48 h
[24] = system: Mus musculus; test: Toxicity in ICR mouse xenografted with HepG2 cells assessed as body weight at 2 mg/kg, iv administered every 2 days measured on day 14 (reference value: 30.10 +/- 2.39 g); format: organism-based; conditions: in vivo, 48 h
[25] = system: Mus musculus; test: Toxicity in ICR mouse xenografted with HepG2 cells assessed as body weight at 4 mg/kg, iv administered every 2 days measured on day 14 (reference value: 30.10 +/- 2.39 g); format: organism-based; conditions: in vivo, 48 h
[26] = system: HepG2; test: Antitumor activity against human HepG2 cells xenografted in ICR mouse assessed as tumor growth inhibition at 4 mg/kg, iv administered every 2 days measured after 14 days relative to control; format: functional; conditions: read-out: TGI
Procedure, shortened: (§4)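 HepG2 xenografts established in ICR mice, then randomized into four groups (n = 10 each). Compound given intravenously every two days; control group received vehicle at 0.4 mL/mouse. Tumors weighed after two weeks (day 14); inhibitory ratio calculated versus vehicle control. Body weights recorded on days 1 and 14.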

[27] = system: HepG2; test: Antitumor activity against human HepG2 cells xenografted in ICR mouse assessed as tumor growth inhibition at 1 mg/kg, iv administered every 2 days measured after 14 days relative to control; format: functional; conditions: read-out: TGI; procedure, shortened: as §4
[28] = system: HepG2; test: Antitumor activity against human HepG2 cells xenografted in ICR mouse assessed as tumor growth inhibition at 2 mg/kg, iv administered every 2 days measured after 14 days relative to control; format: functional; conditions: read-out: TGI; procedure, shortened: as §4
[29] = Cell cycle arrest in human MGC803 cells assessed as decrease in cell level at G1 phase after 24 hrs by propidium iodide staining based flow cytometric analysis; format: functional; conditions: MGC-803; procedure, shortened: as §2
[30] = system: HepG2; test: Antitumor activity against human HepG2 cells xenografted in iv dosed ICR mouse assessed as tumor retardation effect administered every 2 days measured after 14 days; format: functional, organism-based

With `COc1cc([C@@H]2c3cc4c(cc3C[C@H]3COC(=O)[C@@H]32)OCO4)cc(OC)c1OCC(=O)Nc1cccc([N+](=O)[O-])c1` the IC50 [1] was 3.2 µM, the IC50 [2] was greater than 10 µM and the IC50 [3] was 2.82 µM.
`COc1cc([C@@H]2c3cc4c(cc3C[C@H]3COC(=O)[C@@H]32)OCO4)cc(OC)c1OCC(=O)Nc1cccc(Cl)c1` showed an IC50 [1] of 2.68 µM, an IC50 [2] of 2.97 µM and an IC50 [3] of 1.24 µM.
Work on `COc1cc([C@@H]2c3cc4c(cc3C[C@H]3COC(=O)[C@@H]32)OCO4)cc(OC)c1OCC(=O)Nc1c(C)cccc1Cl` yielded an IC50 [1] greater than 10 µM, an IC50 [2] greater than 10 µM and an IC50 [3] of 6.16 µM.
In the case of `COc1cc([C@@H]2c3cc4c(cc3C[C@H]3COC(=O)[C@@H]32)OCO4)cc(OC)c1OCC(=O)Nc1ccccc1`, the IC50 [1] is reported as greater than 10 µM, the IC50 [2] is reported as greater than 10 µM and the IC50 [3] is reported as 2.54 µM.
`COc1cc([C@@H]2c3cc4c(cc3C[C@H]3COC(=O)[C@@H]32)OCO4)cc(OC)c1OCC(=O)Nc1ccccc1F` gave an IC50 [1] of 2.2 µM, an IC50 [2] of 1.08 µM and an IC50 [3] of 0.22 µM. It also gave an Activity [4] of 41.9%, an Activity [5] of 50.8% and an Activity [6] of 7.29%. For the same molecule, the Activity [7] was 7.22%, the Activity [8] was 20.5% and the Activity [9] was 72.3%. For the same molecule, the Activity [10] was 1.8%, the Activity [11] was 22.7% and the Activity [12] was 75.5%. For the same molecule, the Activity [13] was “Dose-dependent effect”, the Activity [14] was “Dose-dependent effect” and the Activity [15] was “Dose-dependent effect”. For the same molecule, the Activity [16] was “Dose-dependent effect”, the Activity [17] was “inactive” and the Activity [18] was “Active”. The Activity [19] was “Active”, the Activity [20] was 20.82 g and the Activity [21] was 20.91 g. For the same molecule, the Activity [22] was 21.3 g, the Activity [23] was 29.09 g and the Activity [24] was 28.36 g. It also gave an Activity [25] of 27.2 g, an inhibition in vivo at 4 mg/kg [26] of 45.6% and an inhibition in vivo at 1 mg/kg [27] of 6.09%. The inhibition in vivo at 2 mg/kg [28] was 26.6%, the Activity [29] was “Dose-dependent effect” and the Activity [30] was “Dose-dependent effect”.
`COc1cc([C@@H]2c3cc4c(cc3C[C@H]3COC(=O)[C@@H]32)OCO4)cc(OC)c1OCC(=O)Nc1ccccc1Cl` showed an IC50 [1] greater than 10 µM, an IC50 [2] greater than 10 µM and an IC50 [3] greater than 10 µM.
`COc1cc([C@@H]2c3cc4c(cc3C[C@H]3COC(=O)[C@@H]32)OCO4)cc(OC)c1OCC(=O)Nc1cccc(F)c1` gave an IC50 [1] greater than 10 µM, an IC50 [2] greater than 10 µM and an IC50 [3] greater than 10 µM.
Molecule `COc1cc([C@@H]2c3cc4c(cc3C[C@H]3COC(=O)[C@@H]32)OCO4)cc(OC)c1OCC(=O)Nc1ccccc1[N+](=O)[O-]` has an IC50 [1] greater than 10 µM, an IC50 [2] greater than 10 µM and an IC50 [3] greater than 10 µM.
Work on `COc1cc([C@@H]2c3cc4c(cc3C[C@H]3COC(=O)[C@@H]32)OCO4)cc(OC)c1OCC(=O)Nc1ccccc1C` yielded an IC50 [1] greater than 10 µM, an IC50 [2] of 7.8 µM and an IC50 [3] of 4.05 µM.
`COc1cc([C@@H]2c3cc4c(cc3[C@@H](O[C@@H]3O[C@@H]5CO[C@@H](C)O[C@H]5[C@H](O)[C@H]3O)[C@H]3COC(=O)[C@H]23)OCO4)cc(OC)c1O` [ETOPOSIDE] showed an IC50 [1] of 1.7 µM, an IC50 [2] of 5.62 µM and an IC50 [3] greater than 10 µM.
`COc1ccc(NC(=O)COc2c(OC)cc([C@@H]3c4cc5c(cc4C[C@H]4COC(=O)[C@@H]43)OCO5)cc2OC)cc1` gave an IC50 [1] greater than 10 µM, an IC50 [2] greater than 10 µM and an IC50 [3] greater than 10 µM.
